# Activity calls are given as the source filed them. The calls are words filed in the database; no cut-off is given here.
# Key:
# EL4 [1] = experiment: Inhibition of lymphocyte-mediated cytolysis at a concentration of 100 uM in [51Cr]- labelled EL4 leukemia cells; format: functional; settings: Mus musculus
# D98 (Homo sapiens) = experiment: Compound was tested for inhibition of human sternal marrow cell (D98) growth at a concentration of 100 uM
# Mus musculus = species: Mus musculus; experiment: Compound was tested for inhibition of mouse connective tissue cell (L) growth at a concentration of 100 uM; format: functional; settings: for inhibition at 100 µM: Mus musculus
# Method in brief: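 D-98 (human sternal marrow) and L (mouse connective tissue) cells were cultured with compound at 100 µM, and growth inhibition was reported as %. Procedure per earlier publication.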
# Rattus norvegicus [2] = experiment: Dose required to produce an acute inflammatory response of the algal poly saccharide carrageenan into the pleural cavity of rat; IA is Inactive at 9 mg/kg; format: functional, organism-based; design: dose 9 mg/kg
# Rattus norvegicus [3] = species: Rattus norvegicus; experiment: Dose required to produce an acute inflammatory response of the algal poly saccharide carrageenan into the pleural cavity of rat.; format: functional
# Rattus norvegicus [4] = experiment: Dose required to produce an acute inflammatory response of the algal poly saccharide carrageenan into the pleural cavity of rat; IA is Inactive at 6 mg/kg; format: functional, organism-based; design: dose 6 mg/kg
# EL4 [5] = experiment: Compound was tested for inhibition of lymphocyte-mediated cytolysis at a concentration of 26 uM in [51Cr]- labeled EL4 leukemia cells; format: functional; settings: Mus musculus
# EL4 [6] = experiment: Compound was tested for inhibition of lymphocyte-mediated cytolysis at a concentration of 50 uM in [51Cr]- labeled EL4 leukemia cells; format: functional; settings: Mus musculus
Compound,inhibition at 100 µM (EL4 [1]) [%],inhibition (D98 (Homo sapiens)) [%],inhibition at 100 µM (Mus musculus) [%],ED50 (Rattus norvegicus [2]),ED50 (Rattus norvegicus [3]) [mg/kg],Inhibition (Mus musculus) [%],ED50 (Rattus norvegicus [4]),inhibition at 26 µM (EL4 [5]) [%],inhibition at 50 µM (EL4 [6]) [%]
[N-]=[N+]=Nc1nccc2c1ncn2[C@H]1C[C@H](O)[C@@H](CO)O1,13,4,12,inactive,,,,,
CSc1[nH]ccc2ncnc1-2,< 5,4,11,,9,,,,
CN(C)c1[nH]ccc2ncnc1-2,25,8,21,,9,,,,
OC[C@H]1O[C@@H](n2cnc3cnccc32)[C@H](O)[C@@H]1O (stereo in doubt; 16) [listing 1 of 2 here],,13,,inactive,,,,,
Nc1nccc2c1ncn2[C@H]1C[C@H](O)[C@@H](CO)O1,89,18,0,,10,,,,
[O-][n+]1ccc2c(c1)ncn2C1O[C@H](CO)[C@@H](O)[C@H]1O (some centres not stated),< 5,5,3,inactive,,,,,
OC[C@H]1OC(n2cnc3c(SCc4ccccc4)nccc32)[C@H](O)[C@@H]1O (some centres not stated),30,30,43,,9,,,,
OC[C@H]1O[C@@H](n2cnc3c(Cl)nccc32)C[C@@H]1O,< 5,5,25,inactive,,,,,
[N-]=[N+]=Nc1[nH]ccc2ncnc1-2,< 5,20,20,inactive,,,,,
OC[C@H]1O[C@@H](n2cnc3c(NCc4ccccc4)nccc32)C[C@@H]1O,8,18,37,,> 9,,,,
Clc1[nH]ccc2ncnc1-2,< 5,6,29,,> 9,,,,
OC[C@H]1O[C@@H](n2cnc3cnccc32)[C@H](O)[C@@H]1O (stereo in doubt; 17) [listing 1 of 2 here],,,,,,3,,,
[O-][n+]1ccc2[nH]cnc2c1,5,3,1,,> 9,,,,
OC[C@H]1OC(n2cnc3c(S)nccc32)[C@H](O)[C@@H]1O (some centres not stated),< 5,6,3,,9,,,,
c1cc2[nH]cnc2cn1,< 5,0,12,,> 9,,,,
OC[C@H]1O[C@@H](n2cnc3c(SCc4ccccc4)nccc32)C[C@@H]1O,11,18,19,inactive,,,,,
CN(C)c1nccc2c1ncn2C1O[C@H](CO)[C@@H](O)[C@H]1O (some centres not stated),10,0,14,,> 9,,,,
CC1OC(n2cnc3c(N)nccc32)CC1O (configuration not stated),25,3,12,inactive,,,,,
OCCNc1nccc2c1ncn2C1O[C@H](CO)[C@@H](O)[C@H]1O (some centres not stated),6,0,3,,,,inactive,,
[N-]=[N+]=Nc1nccc2ncn([C@H]3C[C@H](O)[C@@H](CO)O3)c12,< 5,14,2,,> 9,,,,
OC[C@H]1O[C@@H](n2cnc3c(S)nccc32)C[C@@H]1O,< 5,10,8,inactive,,,,,
C[C@H]1OC(n2cnc3c(N)nccc32)[C@H](O)[C@@H]1O (some centres not stated),32,18,4,inactive,,,,,
CN(C)c1nccc2c1ncn2[C@H]1C[C@H](O)[C@@H](CO)O1,< 5,0,6,,> 9,,,,

Compound,inhibition at 100 µM (EL4 [1]) [%],inhibition (D98 (Homo sapiens)) [%],inhibition at 100 µM (Mus musculus) [%],ED50 (Rattus norvegicus [2]),ED50 (Rattus norvegicus [3]) [mg/kg],Inhibition (Mus musculus) [%],ED50 (Rattus norvegicus [4]),inhibition at 26 µM (EL4 [5]) [%],inhibition at 50 µM (EL4 [6]) [%]
[N-]=[N+]=Nc1nccc2c1ncn2C1O[C@H](CO)[C@@H](O)[C@H]1O (some centres not stated),< 5,4,8,,> 9,,,,
CCNc1[nH]ccc2ncnc1-2,< 5,3,11,,,,inactive,,
OC[C@H]1OC(n2cnc3c(Cl)nccc32)[C@H](O)[C@@H]1O (some centres not stated),< 5,76,27,inactive,,,,,
CNc1nccc2c1ncn2C1O[C@H](CO)[C@@H](O)[C@H]1O (some centres not stated),11,8,21,,,,inactive,,
c1ccc(CNc2[nH]ccc3ncnc2-3)cc1,57,75,68,,9,,,,
OC[C@H]1O[C@@H](n2cnc3cnccc32)[C@H](O)[C@@H]1O (stereo in doubt; 16) [listing 2 of 2 here],< 5,,,,,8,,,
CCNc1nccc2c1ncn2C1O[C@H](CO)[C@@H](O)[C@H]1O (some centres not stated),8,4,20,,,,inactive,,
CCCCCCNc1[nH]ccc2ncnc1-2,100,53,82,,> 9,,,0,45
CSc1nccc2c1ncn2[C@H]1C[C@H](O)[C@@H](CO)O1,< 5,36,30,,> 9,,,,
OC[C@H]1O[C@@H](n2cnc3cnccc32)C[C@@H]1O,< 5,6,0,,> 9,,,,
[O-][n+]1ccc2c(c1)ncn2[C@H]1C[C@H](O)[C@@H](CO)O1,< 5,0,13,inactive,,,,,
c1ccc(Nc2[nH]ccc3ncnc2-3)cc1,26,12,34,inactive,,,,,
CCCCCCNc1nccc2c1ncn2C1O[C@H](CO)[C@@H](O)[C@H]1O (some centres not stated),14,8,41,,,,inactive,,
CNc1[nH]ccc2ncnc1-2,< 5,18,6,,,,inactive,,
OC[C@H]1OC(n2cnc3c(NCc4ccccc4)nccc32)[C@H](O)[C@@H]1O (some centres not stated),5,32,38,,> 9,,,,
Nc1[nH]ccc2ncnc1-2,< 5,60,24,,8,,,,
OC[C@H]1O[C@@H](n2cnc3cnccc32)[C@H](O)[C@@H]1O (stereo in doubt; 17) [listing 2 of 2 here],,1,,inactive,,,,,
c1ccc(CSc2[nH]ccc3ncnc2-3)cc1,20,26,54,,> 9,,,,
CSc1nccc2c1ncn2C1O[C@H](CO)[C@@H](O)[C@H]1O (some centres not stated),< 5,24,40,inactive,,,,,
OC[C@H]1OC(n2cnc3c(Nc4ccccc4)nccc32)[C@H](O)[C@@H]1O (some centres not stated),10,4,18,,> 9,,,,
Nc1nccc2c1ncn2[C@@H]1O[C@H](CO)[C@@H](O)[C@H]1O,80,56,49,,3,,,,
OCCNc1[nH]ccc2ncnc1-2,< 5,3,16,,> 9,,,,
Sc1[nH]ccc2ncnc1-2,< 5,26,38,,8,,,,
